Measurements reported in ChEMBL document CHEMBL4706770, “SD-91 as A Potent and Selective STAT3 Degrader Capable of Achieving Complete and Long-Lasting Tumor Regression” (ACS Med Chem Lett, 2021).
Activity calls are given as the source filed them. The calls are words filed in the database; no cut-off is given here.

Key:
[1] = Antiproliferative activity against human SUP-M2 cells assessed as cell growth inhibition incubated for 4 days by CellTiter-Glo asssay; type: functional, cell-based, SUPM2; settings: SUP-M2, 96 h
How it was run: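 Growth inhibition tested in MOLM-16 acute leukemia and SU-DHL-1 and SUP-M2 lymphoma cell lines.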

[2] = target: T1, Signal transducer and activator of transcription 6 (Homo sapiens) (UniProt P42226); assay: Induction of STAT6 degradation in human MOLM16 cells at 0.25 to 100 uM incubated for 4 hrs by Western blot analysis; type: cell-based; settings: dose 0.25-100 µM
T1 sequence (whole entry): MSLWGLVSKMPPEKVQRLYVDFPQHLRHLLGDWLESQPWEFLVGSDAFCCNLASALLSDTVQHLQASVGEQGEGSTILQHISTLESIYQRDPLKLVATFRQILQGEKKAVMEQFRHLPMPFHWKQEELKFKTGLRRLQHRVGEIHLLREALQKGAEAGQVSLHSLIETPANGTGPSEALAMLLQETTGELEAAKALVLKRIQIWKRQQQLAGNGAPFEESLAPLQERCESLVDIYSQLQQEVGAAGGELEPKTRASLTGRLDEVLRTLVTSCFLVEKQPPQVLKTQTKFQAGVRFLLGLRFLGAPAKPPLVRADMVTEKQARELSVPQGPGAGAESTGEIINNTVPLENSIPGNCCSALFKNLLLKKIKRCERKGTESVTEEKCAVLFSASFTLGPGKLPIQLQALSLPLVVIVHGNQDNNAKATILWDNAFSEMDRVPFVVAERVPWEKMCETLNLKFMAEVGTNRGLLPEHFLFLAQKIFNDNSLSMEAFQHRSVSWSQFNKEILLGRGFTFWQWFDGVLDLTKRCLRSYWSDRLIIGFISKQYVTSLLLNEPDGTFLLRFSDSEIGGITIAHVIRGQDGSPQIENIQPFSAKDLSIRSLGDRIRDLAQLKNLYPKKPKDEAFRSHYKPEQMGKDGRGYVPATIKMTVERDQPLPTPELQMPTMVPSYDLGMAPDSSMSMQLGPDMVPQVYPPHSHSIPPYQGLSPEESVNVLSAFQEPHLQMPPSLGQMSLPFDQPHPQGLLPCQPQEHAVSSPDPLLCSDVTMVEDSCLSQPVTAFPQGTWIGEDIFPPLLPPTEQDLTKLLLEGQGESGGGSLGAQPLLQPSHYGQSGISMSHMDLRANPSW
How it was run: (§1)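 Cells treated 4 h with compounds across 25 nM to 100 μM; STAT proteins detected by Western blot with GAPDH as loading control; STAT3 DC50 estimated by densitometry of STAT3 relative to GAPDH. Applies to MOLM-16 for all STATs, and to SU-DHL-1 and SUP-M2 for STAT3.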

[3] = target: T2, Signal transducer and activator of transcription 5A (Homo sapiens) (UniProt P42229); assay: Induction of STAT5 degradation in human SUP-M2 cells at 0.25 to 100 uM incubated for 14 hrs by Western blot analysis; type: cell-based; settings: SUPM2, dose 0.25-100 µM
T2 sequence (whole entry): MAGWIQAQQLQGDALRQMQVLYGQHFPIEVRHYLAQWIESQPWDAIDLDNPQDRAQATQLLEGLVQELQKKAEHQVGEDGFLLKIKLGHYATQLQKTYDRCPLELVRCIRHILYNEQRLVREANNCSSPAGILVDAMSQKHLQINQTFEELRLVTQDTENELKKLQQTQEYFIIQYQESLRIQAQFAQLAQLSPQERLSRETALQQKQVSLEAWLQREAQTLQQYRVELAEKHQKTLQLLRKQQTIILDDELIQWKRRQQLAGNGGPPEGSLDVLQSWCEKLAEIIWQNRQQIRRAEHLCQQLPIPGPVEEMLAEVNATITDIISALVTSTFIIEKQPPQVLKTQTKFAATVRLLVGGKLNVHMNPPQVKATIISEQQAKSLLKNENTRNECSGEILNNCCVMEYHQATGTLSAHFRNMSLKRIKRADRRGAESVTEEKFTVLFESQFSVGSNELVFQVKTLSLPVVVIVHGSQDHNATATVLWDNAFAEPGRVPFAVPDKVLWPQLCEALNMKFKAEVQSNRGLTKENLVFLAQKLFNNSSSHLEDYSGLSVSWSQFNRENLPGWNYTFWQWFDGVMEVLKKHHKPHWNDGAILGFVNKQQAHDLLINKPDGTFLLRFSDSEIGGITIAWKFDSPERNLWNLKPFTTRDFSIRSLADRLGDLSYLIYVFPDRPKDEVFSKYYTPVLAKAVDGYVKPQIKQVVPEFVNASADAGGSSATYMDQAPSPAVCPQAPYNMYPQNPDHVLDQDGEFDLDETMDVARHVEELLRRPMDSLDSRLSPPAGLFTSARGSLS

[4] = target: T3, Signal transducer and activator of transcription 1-alpha/beta (Homo sapiens) (UniProt P42224); assay: Induction of STAT1 degradation in human SU-DHL-1 cells at 0.25 to 100 uM incubated for 14 hrs by Western blot analysis; type: cell-based; settings: dose 0.25-100 µM
T3 sequence (whole entry): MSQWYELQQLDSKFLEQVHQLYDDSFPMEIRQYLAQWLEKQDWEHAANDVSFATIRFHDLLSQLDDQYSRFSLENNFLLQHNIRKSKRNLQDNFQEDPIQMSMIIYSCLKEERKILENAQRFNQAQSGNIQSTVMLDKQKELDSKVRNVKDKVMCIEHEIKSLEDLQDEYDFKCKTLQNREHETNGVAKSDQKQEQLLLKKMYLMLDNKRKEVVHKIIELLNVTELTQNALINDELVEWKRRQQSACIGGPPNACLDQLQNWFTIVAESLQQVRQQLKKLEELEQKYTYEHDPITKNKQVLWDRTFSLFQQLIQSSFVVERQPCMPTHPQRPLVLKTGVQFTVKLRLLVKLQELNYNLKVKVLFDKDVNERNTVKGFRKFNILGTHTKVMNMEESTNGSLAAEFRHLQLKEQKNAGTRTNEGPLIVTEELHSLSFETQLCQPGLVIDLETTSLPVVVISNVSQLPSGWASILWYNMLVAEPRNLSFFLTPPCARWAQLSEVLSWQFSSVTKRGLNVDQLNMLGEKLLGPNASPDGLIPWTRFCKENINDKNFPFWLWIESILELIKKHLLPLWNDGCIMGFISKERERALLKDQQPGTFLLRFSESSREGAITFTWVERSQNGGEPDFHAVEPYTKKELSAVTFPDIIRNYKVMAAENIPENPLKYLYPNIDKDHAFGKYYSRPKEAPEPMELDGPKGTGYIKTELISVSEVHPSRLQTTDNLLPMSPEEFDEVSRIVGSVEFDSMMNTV
How it was run: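 SU-DHL-1 or SUP-M2 cells treated over 25 nM to 100 μM. STAT family proteins assessed by Western blot.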

[5] = target: T2, Signal transducer and activator of transcription 5A (Homo sapiens); assay: Induction of STAT5 degradation in human SU-DHL-1 cells at 0.25 to 100 uM incubated for 14 hrs by Western blot analysis; type: cell-based; settings: dose 0.25-100 µM
[6] = target: T1, Signal transducer and activator of transcription 6 (Homo sapiens); assay: Induction of STAT6 degradation in human SU-DHL-1 cells at 0.25 to 100 uM incubated for 14 hrs by Western blot analysis; type: cell-based; settings: dose 0.25-100 µM
[7] = target: T2, Signal transducer and activator of transcription 5A (Homo sapiens); assay: Induction of STAT5 degradation in human MOLM16 cells at 0.25 to 100 uM incubated for 4 hrs by Western blot analysis; type: cell-based; settings: dose 0.25-100 µM; how it was run: as §1

Structure (SMILES) | IC50 [1] | Activity [2] | Activity [3] | Activity [4] | Activity [5] | Activity [6] | Activity [7]
NC(=O)CC[C@H](NC(=O)[C@@H]1CC[C@@H]2CCN(C(=O)CCCCCC#Cc3cccc4c3CN(C3CCC(=O)NC3=O)C4=O)C[C@H](NC(=O)c3cc4cc(C(F)(F)P(=O)(O)O)ccc4[nH]3)C(=O)N21)C(=O)NC(c1ccccc1)c1ccccc1 (some centres not stated) | 530 nM | – | – | – | – | – | –
NC(=O)CC[C@H](NC(=O)[C@@H]1CC[C@@H]2CCN(C(=O)CCCCCC#Cc3cccc4c3CN(C3CCC(=O)NC3=O)C4=O)C[C@H](NC(=O)c3cc4cc(C(=O)P(=O)(O)O)ccc4[nH]3)C(=O)N21)C(=O)NC(c1ccccc1)c1ccccc1 (some centres not stated) | 460 nM | inactive | inactive | inactive | inactive | inactive | inactive
CC(=O)N1CC[C@H]2CC[C@@H](C(=O)N[C@@H](CCC(N)=O)C(=O)NC(c3ccccc3)c3ccccc3)N2C(=O)[C@@H](NC(=O)c2cc3cc(C(F)(F)P(=O)(O)O)ccc3[nH]2)C1 | > 10000 nM | inactive | inactive | inactive | inactive | inactive | inactive
CC(=O)N1CC[C@H]2CC[C@@H](C(=O)N[C@@H](CCC(N)=O)C(=O)NC(c3ccccc3)c3ccccc3)N2C(=O)[C@@H](NC(=O)c2cc3cc(C(=O)P(=O)(O)O)ccc3[nH]2)C1 | > 10000 nM | inactive | inactive | inactive | inactive | inactive | inactive
